In paper PMC9366314 (Acta Pharmaceutica Sinica. B, 2022):

Key:
phosphorylated YAP = experiment: Western blot of phosphorylated YAP in MP41 xenograft tumor tissues; assay type: in vivo, mice; settings: testing dose
Summary of the method: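 Nude BALB/c nu/nu mice (18–22 g, 6–8 weeks) bearing MP41 xenografts were randomised (n = 6/group) and dosed ip daily for 21 days (5, 15 or 30 mg/kg/day arms). Tumours were taken on Day 22 and lysed in RIPA with phosphatase and protease inhibitors. Lysates were spun at 15,000 rpm, 4 °C for 15 min, protein quantified by BCA, run on 8–12% SDS-PAGE, transferred to PVDF, blocked in 5% BSA and detected by ECL.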

MP41 cells [1] = experiment: Transwell migration assay, MP41; assay type: cell-based; settings: 3, 10, and 20 μmol/L; 48 h
Summary of the method: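 MP41 cells were seeded at 1 × 10^4 cells/well in Transwell upper chambers, with RPMI-1640 plus 20% FBS in the lower chamber, and left overnight. Test compound was added for 48 h. Cells left in the upper chamber were removed, and cells on the lower side were stained with crystal violet for 0.5 h and counted by microscope at ×40.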

92.1 cells [2] = experiment: Transwell migration assay, 92.1; assay type: cell-based; settings: 3, 10, and 20 μmol/L; 48 h
MP41 cells [3] = experiment: Apoptosis assay by flow cytometry; assay type: cell-based; settings: 48 h
Summary of the method: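 MP41 cells were seeded at 3 × 10^5 cells/well, left overnight, then exposed to test compound for 48 h. Washed cells were stained with Annexin V-FITC for 15 min, then with PI for 5 min. Samples were analysed by flow cytometry. Data are mean ± SEM, n = 3.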

MP41 xenograft = MP41 xenograft model; assay type: in vivo, nude BALB/c nu/nu mice; settings: 21 days
Summary of the method: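 Nude BALB/c nu/nu mice (18–22 g, 6–8 weeks) bearing MP41 xenografts were randomised at n = 6/group. They received vehicle or test compound (5, 15 or 30 mg/kg/day) ip for 21 consecutive days. Body weight and tumour size were recorded every 2 days. Tumours were harvested on day 22 for weighing and H&E staining. Groups were compared by one-way ANOVA.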

CHO-M1 cells = experiment: Cytotoxicity on CHO-M1 cells; assay type: cell-based; settings: CCK-8
[4] = Pharmacokinetic studies in ICR mice; assay type: in vivo; settings: male, mouse, plasma
Summary of the method: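 Male ICR mice received test compound at 5 mg/kg iv or 15 mg/kg po. Samples were centrifuged at 6800×g, 2–8 °C for 6 min, stored at −80 °C and quantified by LC–MS/MS.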

Gαq/11 [5] = experiment: AngII-induced intracellular Ca2+ release in HEK293-AT1R cells; assay type: cell-based; settings: 100 μmol/L
Summary of the method: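 HEK293 cells overexpressing AT1R were loaded with Fluo-4 AM at 37 °C for 1 h, then pretreated with test compound for 0.5 h. AngII was added at a range of concentrations to build a dose–response curve. Fluorescence was read at 485/525 nm excitation/emission. Data are mean ± SEM, n = 3.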

MP41 cells [6] = experiment: Clonogenic; assay type: cell-based; settings: 1 and 3 μmol/L; 9 days
Summary of the method: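 MP41 cells were seeded at 4000 cells/well and left overnight. They were exposed to test compound for 9 days, with medium and compound renewed every three days. Colonies were fixed in 4% paraformaldehyde for 15 min, stained with crystal violet for 0.5 h and counted with a colony counter. Data are mean ± SEM, n = 3.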

92.1 cells [7] = experiment: Transwell invasion assay, 92.1; assay type: cell-based; settings: 3, 10, and 20 μmol/L
Gαq/11 [8] = target: Gαq/11 (Homo sapiens, UniProt P50148); experiment: Agonist; assay type: cell-based; settings: HEK293-AT1R cells; different concentrations
Summary of the method: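 HEK293 cells transiently co-transfected with AT1R, Gαq-RLuc8, unlabeled Gβ1 and Gγ2-Venus, replated 24 h after transfection and cultured overnight. Cells were pretreated 1 h with test compound at several concentrations, then AngII was added, followed by coelenterazine as luciferase substrate. BRET between Gα and Gβγ was read on a plate reader. Runs were in triplicate, mean ± SEM (n = 3).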

MP41 cells [9] = experiment: Cell cycle analysis by flow cytometry, MP41; assay type: cell-based; settings: 48 h
Summary of the method: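 MP41 cells were seeded at 3 × 10^5 cells/well, left overnight, then exposed to test compound for 48 h. Cells were washed and fixed in 70% ethanol at 4 °C for 12 h. Staining with RNase (100 μg/mL) and PI (50 μg/mL) ran at 37 °C for 0.5 h. Phase distribution was read by flow cytometry. Data are mean ± SEM, n = 3.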

phosphorylated ERK = experiment: Western blot of phosphorylated ERK in MP41 xenograft tumor tissues; assay type: in vivo, mice; settings: testing dose
Summary of the method: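 Cells or xenograft tumour tissue were lysed in RIPA buffer with protease and phosphatase inhibitors. Lysates were cleared at 15,000 rpm, 4 °C for 15 min, and protein was quantified by BCA. Proteins were separated on 8%–12% SDS-PAGE, transferred to PVDF and blocked with 5% BSA. After primary and secondary antibodies, bands were detected by enhanced chemiluminescence.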

92.1 cells [10] = experiment: Clonogenic; assay type: cell-based; settings: 1 and 3 μmol/L; 9 days
Summary of the method: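 92.1 cells were exposed to test compound for 9 days, and colonies were counted with a colony counter. Data are mean ± SEM, n = 3.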

MP41 cells [11] = experiment: Rescue assay, siRNA GNA11 knockdown in MP41 cells; assay type: cell-based; settings: 72 h
Summary of the method: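 Cells were transfected with siRNA against GNA11 (MP41) or GNAQ (92.1), or with a matching control siRNA. After 48 h, cells were reseeded at 3000 cells/well and cultured 18–24 h. They were then exposed to test compound for 72 h. CCK-8 was added for 2–4 h and absorbance read at 450 nm. Data are mean ± SEM, n = 3.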

Sequence of Gαq/11 (Homo sapiens, UniProt P50148) (P50148 whole entry): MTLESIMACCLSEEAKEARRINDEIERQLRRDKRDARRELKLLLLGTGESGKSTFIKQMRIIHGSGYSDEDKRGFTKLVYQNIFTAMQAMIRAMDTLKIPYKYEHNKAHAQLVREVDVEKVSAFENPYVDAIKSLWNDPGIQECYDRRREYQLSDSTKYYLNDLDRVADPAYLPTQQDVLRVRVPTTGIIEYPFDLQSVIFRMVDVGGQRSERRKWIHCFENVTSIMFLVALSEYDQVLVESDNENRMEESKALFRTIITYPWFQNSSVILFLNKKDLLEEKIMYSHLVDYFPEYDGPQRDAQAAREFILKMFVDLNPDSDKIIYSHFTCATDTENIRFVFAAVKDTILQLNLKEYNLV
Sequence of Gαq/11 (Homo sapiens, UniProt P50148) (P62873 2-340 partner limits assumed): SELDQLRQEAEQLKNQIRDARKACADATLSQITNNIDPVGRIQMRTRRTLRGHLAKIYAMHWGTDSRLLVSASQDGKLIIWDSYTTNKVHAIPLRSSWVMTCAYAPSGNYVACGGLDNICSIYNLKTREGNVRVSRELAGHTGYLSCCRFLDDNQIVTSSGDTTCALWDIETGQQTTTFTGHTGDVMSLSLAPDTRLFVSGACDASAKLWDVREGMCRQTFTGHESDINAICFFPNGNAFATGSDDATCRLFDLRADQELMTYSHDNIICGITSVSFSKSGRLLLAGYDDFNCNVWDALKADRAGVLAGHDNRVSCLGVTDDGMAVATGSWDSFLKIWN
Sequence of Gαq/11 (Homo sapiens, UniProt P50148) (P59768 2-68 partner limits assumed): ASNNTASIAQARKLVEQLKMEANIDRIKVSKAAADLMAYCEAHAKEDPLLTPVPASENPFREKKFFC

With `CN1CCC[C@H]1CN1CCn2cc(-c3ccccc3)nc2[C@@H]1CC1CCCCC1` [GQ262] the “Phosphorylated YAP expression in tumor tissues” value (phosphorylated YAP) was “increased the accumulation of phosphorylated YAP”, the MP41 cell migration (MP41 cells [1]) was “remarkably and dose-dependently inhibited” and the 92.1 cell migration (92.1 cells [2]) was “remarkably and dose-dependently inhibited”. The Cell apoptosis (MP41 cells [3]; 3 μmol/L) was 11.5%, the Cell apoptosis (MP41 cells [3]; 10 μmol/L) was 16.0% and the “Tumor growth inhibition (TGI)” value (MP41 xenograft; 5 mg/kg/day ip) was 55.2%. The “Tumor growth inhibition (TGI)” value (MP41 xenograft; 15 mg/kg/day ip) was 82.8%, the “Tumor growth inhibition (TGI)” value (MP41 xenograft; 30 mg/kg/day ip) was 106.6% and the “Body weight of the mice” value (MP41 xenograft; 5, 15, 30 mg/kg/day ip) was “did not decline”. The “Side effects during and after the treatment (H&E staining)” value (MP41 xenograft; 5, 15, 30 mg/kg/day ip) was “did not observe manifest side effects”, the “Cell viability of CHO-M1 cells, 2 h” value (CHO-M1 cells; 2 h, 10 and 20 μmol/L) was “did not impact the cell viability” and the “Cell viability of CHO-M1 cells, 24 h” value (CHO-M1 cells; 24 h, up to 20 μmol/L) was “did not impact the cell viability”. The AUC ([4]; iv, 5 mg/kg) was 1620 ± 70 ng·h/mL, the Cmax ([4]; iv, 5 mg/kg) was 2470 ± 192 ng/mL and the MRT ([4]; iv, 5 mg/kg) was 1.1 ± 0.1 h. For the same compound, the Tmax ([4]; iv, 5 mg/kg) was 0.08 h, the Vd ([4]; iv, 5 mg/kg) was 3.9 ± 0.4 L/kg and the clearance ([4]; iv, 5 mg/kg) was 50.2 ± 2.1 mL/min/kg. The half-life ([4]; iv, 5 mg/kg) was 1.8 ± 0.2 h, the AUC ([4]; po, 15 mg/kg) was 2900 ± 358 ng·h/mL and the Cmax ([4]; po, 15 mg/kg) was 1040 ± 267 ng/mL. For the same compound, the MRT ([4]; po, 15 mg/kg) was 3.1 ± 0.7 h, the Tmax ([4]; po, 15 mg/kg) was 0.5 ± 0.4 h and the bioavailability ([4]; po, 15 mg/kg) was 59.5%. The half-life ([4]; po, 15 mg/kg) was 2.4 ± 0.7 h, the “Effect on AngII-stimulated Ca2+ release” value (Gαq/11 [5]) was “obviously suppressed the Ca^2+ release” and the “Colony formation of MP41 cells” value (MP41 cells [6]) was “obviously blocked the colony formation”. For the same compound, the 92.1 cell invasion (92.1 cells [7]) was “poor invasion”, the “Effect on AngII-induced BRET signals” value (Gαq/11 [8]) was “dose-dependently inhibitory efficacy on BRET signals” and the “Cellular proportion in G0/G1 phase” value (MP41 cells [9]; 3 μmol/L) was 78.0%. The “Cellular proportion in G0/G1 phase” value (MP41 cells [9]; 10 μmol/L) was 79.4%, the “Phosphorylated ERK expression in tumor tissues” value (phosphorylated ERK) was “inhibited the phosphorylated ERK” and the “Colony formation of 92.1 cells” value (92.1 cells [10]) was “obviously blocked the colony formation”. The “Antiproliferative activity on MP41 (si#control)” value (MP41 cells [11]; 5 and 10 μmol/L) was “remarkable antiproliferative activity” and the “Antiproliferative activity on MP41 (si#GNA11)” value (MP41 cells [11]; GNA11 knockdown) was “could not inhibit MP41 cell proliferation”.
